Experimental data pooled from the literature.
Compare with care: the assays were run in different laboratories.
Target: Testis-specific serine/threonine-protein kinase 2 (TSSK2, Homo sapiens, UniProt Q96PF2)
Residues used in one study (Q96PF2 1-358): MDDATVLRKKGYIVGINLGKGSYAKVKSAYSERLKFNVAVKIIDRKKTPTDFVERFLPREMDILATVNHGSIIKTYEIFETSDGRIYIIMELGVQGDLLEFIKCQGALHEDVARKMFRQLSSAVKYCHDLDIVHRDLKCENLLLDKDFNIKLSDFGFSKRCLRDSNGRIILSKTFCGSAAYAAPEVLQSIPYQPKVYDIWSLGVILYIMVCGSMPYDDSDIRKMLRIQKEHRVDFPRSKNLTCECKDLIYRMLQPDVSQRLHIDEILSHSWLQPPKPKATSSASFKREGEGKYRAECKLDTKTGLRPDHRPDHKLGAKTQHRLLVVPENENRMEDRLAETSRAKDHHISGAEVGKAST

Compound	effect on	action	technique	tested at	endpoint	value
CCOc1cc(-c2nncn2C)ccc1Nc1ncc2cc(C)nc(NCC(C)(C)C)c2n1	enzyme activity	inhibitor	FRET	1 µM	inhibition	< 15%
N#CCCc1ccc2c(c1)-c1[nH]c3ccc([N+](=O)[O-])cc3c1CC(=O)N2	cell-free assay			0.5 µM	remaining signal	78.7%
O=C(Nc1cnn(-c2csc(C(=O)NC3COC3)c2)c1)Nc1ccccc1Cl	enzyme activity	inhibitor		5 µM	remaining activity	91.5%
CCCS(=O)(=O)Nc1ccc(F)c(C(=O)c2c[nH]c3ncc(-c4ccc(Cl)cc4)cc23)c1F	enzyme activity	inhibitor		1 µM	inhibition	< 10%
CC(C)(C)c1nc2c(s1)c1nc(N)ncc1c1ccc(NS(=O)(=O)c3c(F)cccc3F)c(F)c12	enzyme activity	inhibitor	radiometric	1 µM	remaining activity	95%
CN1CC(Oc2cnc(C#N)cc2-c2ccn3nc(NC(=O)C4CC4)cc3c2)C1	enzyme activity	inhibitor		1 µM	inhibition	0%
Cc1sc(C(=O)NC2COC2)cc1-n1cc(NC(=O)Nc2c(F)cccc2Cl)cn1	enzyme activity	inhibitor		10 µM	remaining activity	84.7%
CNC(=O)c1cc(Oc2ccc(NC(=O)Nc3ccc(Cl)c(C(F)(F)F)c3)cc2)ccn1	enzyme activity	inhibitor		10 µM	inhibition	-1%
CNc1cccc2cc(C(=O)Nc3ccc(C(=O)O)cc3)c(=O)[nH]c12	enzyme activity	inhibitor		10 µM	inhibition	3.4%
Cc1ccc(Nc2nccc(N(C)c3ccc4c(C)n(C)nc4c3)n2)cc1S(N)(=O)=O	enzyme activity	inhibitor		0.3 µM	inhibition	0%
COc1cc(Cl)c(C(=O)N[C@@H](CN[C@H]2CC[C@@H](N)CC2)Cc2ccc(C#N)cc2)cc1-c1ccc(CN[C@H](C)c2ccc(C)cc2)o1	enzyme activity	inhibitor		1 µM	remaining activity	101%
O=C1Nc2ccc(Cl)cc2C1=Cc1cc(Cl)c(O)c(Cl)c1	cell-free assay			0.5 µM	remaining signal	94.4%
CCN(CC)CCNC(=O)c1c(C)[nH]c(/C=C2\C(=O)Nc3ccc(F)cc32)c1C	enzyme activity	inhibitor		0.3 µM	inhibition	0%
COc1cc2ncnc(Nc3ccc(Oc4ccccc4)cc3C)c2cc1OC	enzyme activity	inhibitor		1 µM	inhibition	-1%
